The results in this text go back to ChEMBL document CHEMBL5653631, “A Potent and Selective ULK1 Inhibitor Suppresses Autophagy and Sensitizes Cancer Cells to Nutrient Stress” (iScience, 2018).

Test [1] addresses Mitogen-activated protein kinase kinase kinase 9 (Homo sapiens) (UniProt P80192). The test is described as follows: Inhibition of human recombinant MLK1 at 15 nM in presence of ATP by radiometric assay relative to control.
Test [2] deals with T1, Testis-specific serine/threonine-protein kinase 1 (Homo sapiens) (UniProt Q9BXA7).
T1 sequence (whole entry): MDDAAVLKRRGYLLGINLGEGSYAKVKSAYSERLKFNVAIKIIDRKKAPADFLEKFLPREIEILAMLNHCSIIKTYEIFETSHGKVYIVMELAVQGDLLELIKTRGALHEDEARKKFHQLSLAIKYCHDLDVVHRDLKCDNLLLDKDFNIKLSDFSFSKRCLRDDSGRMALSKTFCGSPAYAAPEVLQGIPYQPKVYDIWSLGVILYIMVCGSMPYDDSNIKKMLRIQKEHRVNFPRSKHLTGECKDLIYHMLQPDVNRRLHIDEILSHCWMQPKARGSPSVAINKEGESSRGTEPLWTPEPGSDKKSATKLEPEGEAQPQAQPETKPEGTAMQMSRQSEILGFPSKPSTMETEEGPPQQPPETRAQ
The test is described as follows: Inhibition of human recombinant TSSK1 at 15 nM in presence of ATP by radiometric assay relative to control.

Test [3] has as its target Mast/stem cell growth factor receptor Kit (Homo sapiens) (UniProt P10721). The test is described as follows: Inhibition of human recombinant KIT at 15 nM related to control ULK1.
Test [4] addresses Cell division cycle 7-related protein kinase (Homo sapiens) (UniProt O00311). Description: Inhibition of human recombinant CDC7 at 40 nM in presence of ATP by radiometric assay relative to control.
Test [5] concerns the target T2, Serine/threonine-protein kinase haspin (Homo sapiens) (UniProt Q8TF76).
T2 sequence (whole entry): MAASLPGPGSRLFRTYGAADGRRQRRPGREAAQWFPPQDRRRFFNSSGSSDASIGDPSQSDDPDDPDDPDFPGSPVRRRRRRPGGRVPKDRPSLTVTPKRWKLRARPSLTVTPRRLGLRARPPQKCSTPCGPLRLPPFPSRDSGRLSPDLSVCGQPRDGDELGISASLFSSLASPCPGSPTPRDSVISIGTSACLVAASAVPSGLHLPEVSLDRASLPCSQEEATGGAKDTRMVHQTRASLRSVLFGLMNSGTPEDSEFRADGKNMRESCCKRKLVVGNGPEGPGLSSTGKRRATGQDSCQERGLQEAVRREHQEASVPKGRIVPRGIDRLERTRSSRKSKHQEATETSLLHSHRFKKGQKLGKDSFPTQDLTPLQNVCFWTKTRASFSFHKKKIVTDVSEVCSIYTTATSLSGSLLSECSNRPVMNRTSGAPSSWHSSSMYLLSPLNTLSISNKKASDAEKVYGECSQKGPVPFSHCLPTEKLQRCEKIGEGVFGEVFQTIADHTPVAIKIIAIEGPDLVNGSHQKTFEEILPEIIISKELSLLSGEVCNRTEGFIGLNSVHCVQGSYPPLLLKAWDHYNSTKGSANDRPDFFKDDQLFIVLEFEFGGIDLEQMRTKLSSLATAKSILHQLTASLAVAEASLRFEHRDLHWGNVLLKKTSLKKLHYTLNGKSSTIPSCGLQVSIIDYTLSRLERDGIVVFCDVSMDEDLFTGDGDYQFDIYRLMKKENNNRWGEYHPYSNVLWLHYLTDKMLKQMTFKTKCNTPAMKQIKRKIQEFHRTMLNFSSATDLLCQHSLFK
Description: Inhibition of human recombinant Haspin at 40 nM related to control ULK1.

Test [6] deals with T3, Bone morphogenetic protein receptor type-2 (Homo sapiens) (UniProt Q13873).
T3 sequence (whole entry): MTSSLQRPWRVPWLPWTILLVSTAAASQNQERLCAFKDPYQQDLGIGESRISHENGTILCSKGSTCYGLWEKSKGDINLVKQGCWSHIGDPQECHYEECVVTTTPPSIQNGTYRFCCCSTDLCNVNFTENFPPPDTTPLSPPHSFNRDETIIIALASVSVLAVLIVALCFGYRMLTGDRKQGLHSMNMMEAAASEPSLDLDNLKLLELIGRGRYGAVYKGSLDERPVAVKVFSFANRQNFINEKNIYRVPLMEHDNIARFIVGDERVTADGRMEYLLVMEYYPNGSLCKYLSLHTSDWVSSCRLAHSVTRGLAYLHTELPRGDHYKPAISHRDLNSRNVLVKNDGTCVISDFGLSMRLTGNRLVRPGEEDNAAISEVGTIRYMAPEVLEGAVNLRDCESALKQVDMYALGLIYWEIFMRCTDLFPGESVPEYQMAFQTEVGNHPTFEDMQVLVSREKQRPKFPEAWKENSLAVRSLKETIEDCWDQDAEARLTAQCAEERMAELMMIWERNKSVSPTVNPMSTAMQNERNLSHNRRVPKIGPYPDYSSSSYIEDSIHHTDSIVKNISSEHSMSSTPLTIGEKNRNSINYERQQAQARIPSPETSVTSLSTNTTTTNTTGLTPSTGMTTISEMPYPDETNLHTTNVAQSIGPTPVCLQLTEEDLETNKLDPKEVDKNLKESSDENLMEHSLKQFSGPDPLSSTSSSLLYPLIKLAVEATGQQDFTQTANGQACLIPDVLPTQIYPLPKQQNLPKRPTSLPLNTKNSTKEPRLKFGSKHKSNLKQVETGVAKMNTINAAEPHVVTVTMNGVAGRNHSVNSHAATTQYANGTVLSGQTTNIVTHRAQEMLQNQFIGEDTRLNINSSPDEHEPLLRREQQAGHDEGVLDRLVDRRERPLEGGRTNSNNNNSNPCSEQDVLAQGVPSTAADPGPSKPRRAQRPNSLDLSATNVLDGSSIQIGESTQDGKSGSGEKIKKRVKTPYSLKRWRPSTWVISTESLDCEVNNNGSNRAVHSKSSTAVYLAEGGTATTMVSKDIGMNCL
The test is described as follows: Inhibition of human recombinant BMPR2 at 500 nM in presence of ATP by radiometric assay relative to control. An outline of the steps:
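Part of a radiometric in vitro activity panel of 327 recombinant human kinases. Each kinase was tested in duplicate at one inhibitor concentration. Activity remaining was expressed as a percentage of the vehicle control, and percent inhibition was taken as 100 minus that value.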

Test [7] has as its target T4, Mitogen-activated protein kinase 13 (Homo sapiens) (UniProt O15264).
T4 sequence (whole entry): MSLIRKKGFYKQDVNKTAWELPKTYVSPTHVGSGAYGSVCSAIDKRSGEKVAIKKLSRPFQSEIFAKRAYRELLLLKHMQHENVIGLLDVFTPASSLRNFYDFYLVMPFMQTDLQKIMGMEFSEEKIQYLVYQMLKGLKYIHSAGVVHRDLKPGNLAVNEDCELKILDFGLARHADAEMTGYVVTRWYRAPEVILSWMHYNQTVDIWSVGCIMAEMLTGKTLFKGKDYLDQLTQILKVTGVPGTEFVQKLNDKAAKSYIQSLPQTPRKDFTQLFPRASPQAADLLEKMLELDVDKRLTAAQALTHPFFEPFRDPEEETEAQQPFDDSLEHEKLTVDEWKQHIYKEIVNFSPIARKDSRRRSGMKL
Description: Inhibition of human recombinant p38delta at 500 nM related to control ULK1.

Sequence of Mitogen-activated protein kinase kinase kinase 9 (Homo sapiens) (P80192 whole entry, looked up): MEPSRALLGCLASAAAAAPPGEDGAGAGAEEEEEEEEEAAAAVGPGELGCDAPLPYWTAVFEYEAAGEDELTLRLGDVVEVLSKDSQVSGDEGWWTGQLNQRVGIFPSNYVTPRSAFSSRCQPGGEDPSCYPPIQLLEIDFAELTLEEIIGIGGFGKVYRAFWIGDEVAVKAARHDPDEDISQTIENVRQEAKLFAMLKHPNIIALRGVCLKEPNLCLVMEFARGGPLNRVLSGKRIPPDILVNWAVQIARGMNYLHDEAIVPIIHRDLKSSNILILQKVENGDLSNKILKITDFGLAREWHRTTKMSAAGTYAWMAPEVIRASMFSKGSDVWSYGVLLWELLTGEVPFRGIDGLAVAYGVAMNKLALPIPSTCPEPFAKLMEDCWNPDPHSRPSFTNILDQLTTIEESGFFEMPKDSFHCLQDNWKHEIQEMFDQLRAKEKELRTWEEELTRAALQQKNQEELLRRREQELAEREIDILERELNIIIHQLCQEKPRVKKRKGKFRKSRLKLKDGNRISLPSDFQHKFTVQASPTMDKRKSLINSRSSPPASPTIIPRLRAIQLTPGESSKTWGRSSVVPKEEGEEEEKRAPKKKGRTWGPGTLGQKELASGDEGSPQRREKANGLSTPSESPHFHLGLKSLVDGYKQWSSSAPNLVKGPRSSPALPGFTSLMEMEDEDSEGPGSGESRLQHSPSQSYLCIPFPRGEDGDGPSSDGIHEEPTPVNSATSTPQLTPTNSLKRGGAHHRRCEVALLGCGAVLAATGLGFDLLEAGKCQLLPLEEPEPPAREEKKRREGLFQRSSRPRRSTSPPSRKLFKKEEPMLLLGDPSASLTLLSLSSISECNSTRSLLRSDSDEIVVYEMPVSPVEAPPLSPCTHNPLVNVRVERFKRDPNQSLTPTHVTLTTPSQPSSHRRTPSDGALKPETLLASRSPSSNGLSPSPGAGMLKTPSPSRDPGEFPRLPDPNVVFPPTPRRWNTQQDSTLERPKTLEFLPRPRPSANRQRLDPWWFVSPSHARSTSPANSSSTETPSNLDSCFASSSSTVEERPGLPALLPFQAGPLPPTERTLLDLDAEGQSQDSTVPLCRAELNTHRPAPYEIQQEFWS
Sequence of Mast/stem cell growth factor receptor Kit (Homo sapiens) (P10721 whole entry): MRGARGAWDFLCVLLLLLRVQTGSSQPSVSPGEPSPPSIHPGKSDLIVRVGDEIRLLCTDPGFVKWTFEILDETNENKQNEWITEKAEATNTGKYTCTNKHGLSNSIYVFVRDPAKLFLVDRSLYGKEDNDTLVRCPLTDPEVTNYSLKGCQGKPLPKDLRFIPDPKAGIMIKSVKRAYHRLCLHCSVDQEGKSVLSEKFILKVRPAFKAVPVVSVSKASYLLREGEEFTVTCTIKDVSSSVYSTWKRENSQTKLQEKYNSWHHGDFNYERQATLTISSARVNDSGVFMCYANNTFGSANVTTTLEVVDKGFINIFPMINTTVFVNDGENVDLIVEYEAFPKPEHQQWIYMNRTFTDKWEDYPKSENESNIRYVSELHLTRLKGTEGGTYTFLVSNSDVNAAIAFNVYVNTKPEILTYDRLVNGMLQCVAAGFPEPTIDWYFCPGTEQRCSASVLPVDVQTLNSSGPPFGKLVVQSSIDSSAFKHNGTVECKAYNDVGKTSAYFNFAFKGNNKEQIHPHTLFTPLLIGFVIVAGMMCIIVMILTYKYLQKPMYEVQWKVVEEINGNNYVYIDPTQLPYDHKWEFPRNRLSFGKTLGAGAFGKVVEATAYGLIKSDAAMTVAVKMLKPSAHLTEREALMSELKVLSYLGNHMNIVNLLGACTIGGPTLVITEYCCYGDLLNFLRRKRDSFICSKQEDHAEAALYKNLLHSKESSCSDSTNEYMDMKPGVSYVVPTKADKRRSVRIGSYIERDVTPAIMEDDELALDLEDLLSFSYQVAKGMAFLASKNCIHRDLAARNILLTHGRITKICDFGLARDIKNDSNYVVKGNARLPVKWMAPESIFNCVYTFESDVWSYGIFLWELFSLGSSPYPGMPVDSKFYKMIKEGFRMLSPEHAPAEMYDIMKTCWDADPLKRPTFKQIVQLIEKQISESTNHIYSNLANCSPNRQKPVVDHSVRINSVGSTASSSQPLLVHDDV
Sequence of Cell division cycle 7-related protein kinase (Homo sapiens) (O00311 whole entry, looked up): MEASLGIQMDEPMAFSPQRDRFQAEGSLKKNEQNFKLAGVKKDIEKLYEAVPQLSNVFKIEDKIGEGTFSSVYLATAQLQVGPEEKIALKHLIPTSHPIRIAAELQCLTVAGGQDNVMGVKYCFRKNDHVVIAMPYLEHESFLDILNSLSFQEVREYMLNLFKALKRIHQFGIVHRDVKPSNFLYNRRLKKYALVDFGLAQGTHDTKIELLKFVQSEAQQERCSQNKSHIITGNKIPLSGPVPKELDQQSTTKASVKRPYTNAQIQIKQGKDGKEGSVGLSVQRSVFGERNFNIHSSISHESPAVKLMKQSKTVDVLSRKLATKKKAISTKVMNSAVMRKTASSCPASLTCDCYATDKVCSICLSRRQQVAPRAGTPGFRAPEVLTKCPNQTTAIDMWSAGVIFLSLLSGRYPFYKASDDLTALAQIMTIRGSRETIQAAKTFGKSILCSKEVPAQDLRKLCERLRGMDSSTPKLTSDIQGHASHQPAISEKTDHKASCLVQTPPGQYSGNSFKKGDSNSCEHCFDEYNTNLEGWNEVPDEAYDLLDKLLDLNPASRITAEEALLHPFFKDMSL

Regarding `CC(C)[C@H](NC(=O)c1cc(-c2cnn3cc(-c4ccc(OCCN5CCCCC5)cc4)cnc23)cs1)C(F)(F)F`, the inhibition in test [1] is 0%; in test [2] it was 23%. In addition, the fold change (FC) in test [3] worked out at 0.

As for `O=C(N[C@@H](C1CC1)C(F)(F)F)c1cc(-c2cnn3cc(-c4ccc(F)cc4)cnc23)cs1`, the inhibition in test [4] came out at 39%. Moreover, the fold change (FC) in test [5] came out at 0.01.

With `CNC(=O)c1ccccc1Oc1nc(Nc2cc(OC)c(OC)c(OC)c2)ncc1Br`, the inhibition in test [6] worked out at 0%. The fold change (FC) in test [7] stood at 0.26.
